Data taken from ChEMBL document CHEMBL3612008, “Synthesis and anticancer effects evaluation of 1-alkyl-3-(6-(2-methoxy-3-sulfonylaminopyridin-5-yl)benzo[d]thiazol-2-yl)urea as anticancer agents with low toxicity” (Bioorg Med Chem, 2015).

What was measured:
[1] = Acute toxicity in mouse dosed orally once daily and observed for 7 days by up and down procedure; assay type: organism-based; settings: in vivo, po
In short: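 Male mice, 20.1 ± 1.9 g. Compound dissolved in NMP, then diluted with PEG400 and water (NMP/PEG400/H2O 1:6:3 by volume), given by gavage at 20 ml/kg. Starting dose 10 mg/kg, single mouse per step; dose raised 1.5-fold when the animal behaved normally, continuing until a death occurred.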

HCT-116 = experiment: Antiproliferative activity against human HCT116 cells incubated for 72 hrs by MTT assay; assay type: functional, cell-based; settings: HCT-116, 72 h
In short: (§1)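 HCT-116, MCF-7 and U-87 MG grown in DMEM with 10% FBS, 37 °C, 5% CO2; 3000-5000 cells/well preincubated 24 h, then compounds at final 100, 10, 1, 0.1, 0.01 µM for 72 h.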

A549 = experiment: Antiproliferative activity against human A549 cells incubated for 72 hrs by MTT assay; assay type: functional, cell-based; settings: A549, 72 h
In short: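 A549 in RPMI-1640 with 10% calf serum, 37 °C, 5% CO2; seeded 3000-5000 cells/well, 24 h before exposure to final 100, 10, 1, 0.1, 0.01 µM for 72 h. MTT (5 mg/ml in PBS) added, 4 h at 37 °C; formazan dissolved in DMSO, OD 570 nm. Three experiments in triplicate; IC50 from inhibition ratios.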

U-87 MG = experiment: Antiproliferative activity against human U87MG cells incubated for 72 hrs by MTT assay; assay type: functional, cell-based, U-87MG ATCC; in short: as §1
MCF7 = experiment: Antiproliferative activity against human MCF7 cells incubated for 72 hrs by MTT assay; assay type: functional, cell-based; settings: MCF7, 72 h; in short: as §1
CCRF S-180 [2] = experiment: Anticancer activity against mouse S180 cells transplanted in mouse assessed as reduction in tumor weight at 10 mg/kg, po dosed once daily for 8 days; assay type: functional; settings: CCRF S-180, po, 192 h
[3] = target: PI3-kinase p110-alpha/p85-alpha (Homo sapiens, UniProt P42336); experiment: Inhibition of p110alpha/p85alpha (unknown origin) incubated for 40 mins by luciferase based ATP depletion assay; assay type: protein-complex assay
CCRF S-180 [4] = experiment: Anticancer activity against mouse S180 cells transplanted in mouse assessed as reduction in tumor weight at 1 mg/kg, po dosed once daily for 8 days; assay type: functional; settings: CCRF S-180, po, 192 h
[5] = target: PI3-kinase p110-delta/p85-alpha (Homo sapiens, UniProt O00329); experiment: Inhibition of p110delta/p85alpha (unknown origin) incubated for 40 mins by luciferase based ATP depletion assay; assay type: protein-complex assay
PI3K p110 beta/p85 alpha = PI3K p110 beta/p85 alpha (Homo sapiens, UniProt P42338); experiment: Inhibition of p110beta/p85alpha (unknown origin) incubated for 40 mins by luciferase based ATP depletion assay; assay type: protein-complex assay
CCRF S-180 [6] = experiment: Anticancer activity against mouse S180 cells transplanted in mouse assessed as reduction in tumor weight at 3 mg/kg, po dosed once daily for 8 days; assay type: functional; settings: CCRF S-180, po, 192 h
[7] = target: PI3-kinase subunit gamma/Phosphoinositide 3-kinase regulatory subunit 5 (Homo sapiens, UniProt P48736); experiment: Inhibition of p110gamma/PIK3R5 (unknown origin) incubated for 40 mins by luciferase based ATP depletion assay; assay type: protein-complex assay
Mus musculus = experiment: Toxicity in mouse S180 cells transplanted mouse assessed as increase in body weight at 1 to 10 mg/kg, po dosed once daily for 8 days; assay type: organism-based, CCRF S-180; settings: in vivo, 192 h
In short: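 S180 flank homograft mice (3×10^6 cells s.c., 8 per group) dosed orally once daily for 8 days at 1.0, 3.0 or 10.0 mg/kg in NMP/PEG400/H2O (1:6:3), solvent-only controls; body weights recorded daily and again at sacrifice on Day 9.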

mTORC1 = mTORC1 (Homo sapiens, UniProt P42345); experiment: Inhibition of mTORC1 (unknown origin) incubated for 40 mins by luciferase based ATP depletion assay; assay type: protein-complex assay

Sequence of PI3-kinase p110-alpha/p85-alpha (P27986 whole entry): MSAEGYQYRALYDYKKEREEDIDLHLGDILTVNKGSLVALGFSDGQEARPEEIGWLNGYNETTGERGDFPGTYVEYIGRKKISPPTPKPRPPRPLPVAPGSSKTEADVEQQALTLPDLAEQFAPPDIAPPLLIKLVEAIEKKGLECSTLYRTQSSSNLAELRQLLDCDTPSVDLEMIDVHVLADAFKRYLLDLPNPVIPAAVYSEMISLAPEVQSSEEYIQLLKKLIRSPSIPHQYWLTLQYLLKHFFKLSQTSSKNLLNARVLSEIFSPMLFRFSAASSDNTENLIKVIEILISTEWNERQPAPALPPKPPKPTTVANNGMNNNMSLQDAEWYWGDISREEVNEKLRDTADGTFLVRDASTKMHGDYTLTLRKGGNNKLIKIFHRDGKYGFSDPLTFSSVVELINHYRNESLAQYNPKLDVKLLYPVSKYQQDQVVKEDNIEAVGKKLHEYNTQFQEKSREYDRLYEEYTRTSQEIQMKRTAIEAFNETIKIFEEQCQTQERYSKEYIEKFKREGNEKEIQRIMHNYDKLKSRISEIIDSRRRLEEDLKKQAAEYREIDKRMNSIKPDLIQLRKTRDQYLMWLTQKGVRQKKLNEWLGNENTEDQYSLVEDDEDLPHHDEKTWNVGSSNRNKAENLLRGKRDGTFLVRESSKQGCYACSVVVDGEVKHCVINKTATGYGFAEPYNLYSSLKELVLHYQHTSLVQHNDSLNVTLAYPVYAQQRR
Sequence of PI3-kinase p110-alpha/p85-alpha (P42336 whole entry): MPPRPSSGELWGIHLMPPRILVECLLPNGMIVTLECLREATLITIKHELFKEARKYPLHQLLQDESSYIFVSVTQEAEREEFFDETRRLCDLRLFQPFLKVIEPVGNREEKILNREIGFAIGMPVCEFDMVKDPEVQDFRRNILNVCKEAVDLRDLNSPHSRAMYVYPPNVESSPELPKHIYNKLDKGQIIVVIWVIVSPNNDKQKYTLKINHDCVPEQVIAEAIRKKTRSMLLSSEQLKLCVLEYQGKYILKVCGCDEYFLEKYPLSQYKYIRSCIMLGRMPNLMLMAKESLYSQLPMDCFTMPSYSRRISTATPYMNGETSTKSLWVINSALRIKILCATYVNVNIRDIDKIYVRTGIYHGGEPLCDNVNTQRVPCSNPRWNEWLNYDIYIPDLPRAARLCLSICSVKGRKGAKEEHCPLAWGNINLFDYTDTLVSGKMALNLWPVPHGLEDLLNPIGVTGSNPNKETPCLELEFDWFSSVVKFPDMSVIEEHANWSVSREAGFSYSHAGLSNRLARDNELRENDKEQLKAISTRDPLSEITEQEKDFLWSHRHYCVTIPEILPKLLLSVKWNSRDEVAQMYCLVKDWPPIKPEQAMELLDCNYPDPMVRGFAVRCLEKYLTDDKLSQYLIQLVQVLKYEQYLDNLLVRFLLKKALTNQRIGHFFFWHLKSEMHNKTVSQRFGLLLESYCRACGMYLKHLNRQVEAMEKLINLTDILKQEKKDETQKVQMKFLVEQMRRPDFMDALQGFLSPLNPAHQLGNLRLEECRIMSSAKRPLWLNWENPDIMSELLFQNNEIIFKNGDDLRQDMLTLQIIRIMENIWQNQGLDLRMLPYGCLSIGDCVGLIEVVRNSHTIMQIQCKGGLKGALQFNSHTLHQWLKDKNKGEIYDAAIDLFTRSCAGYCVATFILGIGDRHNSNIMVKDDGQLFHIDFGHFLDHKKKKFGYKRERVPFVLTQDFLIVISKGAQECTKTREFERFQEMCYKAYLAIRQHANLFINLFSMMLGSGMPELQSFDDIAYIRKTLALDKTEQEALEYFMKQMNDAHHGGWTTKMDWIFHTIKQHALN
Sequence of PI3-kinase p110-delta/p85-alpha (P27986 whole entry): as the sequence (P27986 whole entry) above
Sequence of PI3-kinase p110-delta/p85-alpha (O00329 whole entry): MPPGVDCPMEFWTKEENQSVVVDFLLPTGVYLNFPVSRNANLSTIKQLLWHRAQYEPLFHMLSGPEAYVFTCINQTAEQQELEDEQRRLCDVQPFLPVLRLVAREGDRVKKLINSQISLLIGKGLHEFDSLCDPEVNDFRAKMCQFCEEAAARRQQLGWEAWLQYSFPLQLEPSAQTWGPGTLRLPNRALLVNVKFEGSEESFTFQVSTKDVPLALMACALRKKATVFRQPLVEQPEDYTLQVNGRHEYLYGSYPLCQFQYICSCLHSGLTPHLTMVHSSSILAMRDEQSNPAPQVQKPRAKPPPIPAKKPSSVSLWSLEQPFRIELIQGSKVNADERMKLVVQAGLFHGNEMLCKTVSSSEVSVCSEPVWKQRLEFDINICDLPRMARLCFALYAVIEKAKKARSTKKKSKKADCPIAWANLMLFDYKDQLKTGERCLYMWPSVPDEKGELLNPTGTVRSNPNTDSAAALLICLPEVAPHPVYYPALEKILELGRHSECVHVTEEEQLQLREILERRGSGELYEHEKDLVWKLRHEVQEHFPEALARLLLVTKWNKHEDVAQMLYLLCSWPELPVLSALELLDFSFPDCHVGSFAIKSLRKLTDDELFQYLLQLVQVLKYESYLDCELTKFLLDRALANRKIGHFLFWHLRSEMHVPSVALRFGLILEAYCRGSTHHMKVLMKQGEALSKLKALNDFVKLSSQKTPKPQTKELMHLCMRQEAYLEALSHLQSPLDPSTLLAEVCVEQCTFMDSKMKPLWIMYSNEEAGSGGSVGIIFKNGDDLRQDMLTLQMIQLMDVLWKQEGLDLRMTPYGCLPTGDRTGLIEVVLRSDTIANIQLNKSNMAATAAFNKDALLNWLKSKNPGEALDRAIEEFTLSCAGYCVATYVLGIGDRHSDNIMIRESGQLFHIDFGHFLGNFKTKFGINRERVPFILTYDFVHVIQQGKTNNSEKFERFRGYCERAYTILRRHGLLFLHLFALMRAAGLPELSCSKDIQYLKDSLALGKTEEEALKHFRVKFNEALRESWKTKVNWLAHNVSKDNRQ
Sequence of PI3K p110 beta/p85 alpha (P27986 whole entry): as the sequence (P27986 whole entry) above
Sequence of PI3K p110 beta/p85 alpha (P42338 whole entry): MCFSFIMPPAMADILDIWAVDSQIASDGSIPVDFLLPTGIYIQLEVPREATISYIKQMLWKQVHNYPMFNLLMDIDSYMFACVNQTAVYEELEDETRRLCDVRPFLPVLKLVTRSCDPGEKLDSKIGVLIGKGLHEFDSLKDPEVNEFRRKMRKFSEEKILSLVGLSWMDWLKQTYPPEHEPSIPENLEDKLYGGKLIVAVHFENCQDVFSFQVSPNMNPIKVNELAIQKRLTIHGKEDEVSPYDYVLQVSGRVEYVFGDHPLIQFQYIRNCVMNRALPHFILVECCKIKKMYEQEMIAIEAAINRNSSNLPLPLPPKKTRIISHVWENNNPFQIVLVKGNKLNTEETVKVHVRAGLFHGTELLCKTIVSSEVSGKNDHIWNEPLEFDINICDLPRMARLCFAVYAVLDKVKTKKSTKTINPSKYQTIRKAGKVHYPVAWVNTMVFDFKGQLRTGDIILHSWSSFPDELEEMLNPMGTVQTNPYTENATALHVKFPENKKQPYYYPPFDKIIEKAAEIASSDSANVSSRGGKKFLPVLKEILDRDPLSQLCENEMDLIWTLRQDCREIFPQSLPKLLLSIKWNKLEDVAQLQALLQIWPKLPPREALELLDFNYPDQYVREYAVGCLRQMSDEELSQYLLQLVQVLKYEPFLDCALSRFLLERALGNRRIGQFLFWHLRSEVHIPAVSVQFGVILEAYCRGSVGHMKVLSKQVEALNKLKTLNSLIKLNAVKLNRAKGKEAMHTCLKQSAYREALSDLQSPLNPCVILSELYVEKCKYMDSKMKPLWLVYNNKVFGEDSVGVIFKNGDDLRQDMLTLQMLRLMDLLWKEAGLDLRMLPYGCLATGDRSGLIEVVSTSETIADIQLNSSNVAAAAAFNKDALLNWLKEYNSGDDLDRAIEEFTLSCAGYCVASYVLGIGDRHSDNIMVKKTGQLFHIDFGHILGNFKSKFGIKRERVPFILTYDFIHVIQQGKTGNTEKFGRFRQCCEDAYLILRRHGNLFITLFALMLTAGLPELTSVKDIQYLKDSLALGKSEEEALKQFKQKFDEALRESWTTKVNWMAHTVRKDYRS

Compound	IC50 (HCT-116)	IC50 (A549)	IC50 (U-87 MG)	IC50 (MCF7)	other results
CC(=O)Nc1nc2ccc(-c3cnc(Cl)c(NS(=O)(=O)c4ccc(F)cc4)c3)cc2s1	0.44 µM	0.41 µM	0.44 µM	0.43 µM	LD50 at 168 h [1]: 20 mg/kg
CCCNc1nc2ccc(-c3cnc(Cl)c(NS(=O)(=O)c4ccc(F)cc4)c3)cc2s1	> 20 µM	–	–	–	–
O=S(=O)(Nc1cc(-c2ccc3nc(NC4CC4)sc3c2)cnc1Cl)c1ccc(F)cc1	5.75 µM	–	–	–	–
COc1ncc(-c2ccc3nc(NC4CC4)sc3c2)cc1NS(=O)(=O)c1ccc(F)cc1	1.56 µM	1.33 µM	1.5 µM	0.45 µM	–
CCOC(=O)CNc1nc2ccc(-c3cnc(OC)c(NS(=O)(=O)c4ccc(F)cc4)c3)cc2s1	> 20 µM	–	–	–	–
O=C(Nc1nc2ccc(-c3cnc(Cl)c(NS(=O)(=O)c4ccc(F)cc4)c3)cc2s1)NC1CC1	1.75 µM	1.03 µM	1.72 µM	1.09 µM	–
CCN(CC)CCNC(=O)Nc1nc2ccc(-c3cnc(Cl)c(NS(=O)(=O)c4ccc(F)cc4)c3)cc2s1	0.92 µM	5.26 µM	1.39 µM	0.71 µM	–
O=C(NCCN1CCOCC1)Nc1nc2ccc(-c3cnc(Cl)c(NS(=O)(=O)c4ccc(F)cc4)c3)cc2s1	2.96 µM	6.69 µM	2.39 µM	0.95 µM	–
CNC(=O)Nc1nc2ccc(-c3cnc(OC)c(NS(=O)(=O)c4ccc(F)cc4)c3)cc2s1	0.87 µM	1.56 µM	1.23 µM	1.19 µM	LD50 at 168 h [1]: 40 mg/kg
COc1ncc(-c2ccc3nc(NC(=O)NC4CC4)sc3c2)cc1NS(=O)(=O)c1ccc(F)cc1	0.47 µM	0.9 µM	0.52 µM	1.19 µM	–
CCN(CC)CCNC(=O)Nc1nc2ccc(-c3cnc(OC)c(NS(=O)(=O)c4ccc(F)cc4)c3)cc2s1	0.3 µM	0.45 µM	0.39 µM	0.32 µM	LD50 at 168 h [1]: 320 mg/kg; inhibition in vivo at 10 mg/kg (CCRF S-180 [2]): 56.2%; IC50 [3]: 0.013 µM; inhibition in vivo at 1 mg/kg (CCRF S-180 [4]): 27.2%; IC50 [5]: 0.148 µM; IC50 (PI3K p110 beta/p85 alpha): 0.09 µM; inhibition in vivo at 3 mg/kg (CCRF S-180 [6]): 44.3%; IC50 [7]: 0.011 µM; Activity (Mus musculus): Non-toxic; IC50 (mTORC1): 0.078 µM
COc1ncc(-c2ccc3nc(NC(=O)NCCN4CCOCC4)sc3c2)cc1NS(=O)(=O)c1ccc(F)cc1	0.52 µM	0.43 µM	0.49 µM	0.75 µM	–
COc1ncc(-c2ccc3nc(NC(=O)NCCN4CCCC4)sc3c2)cc1NS(=O)(=O)c1ccc(F)cc1	0.31 µM	0.3 µM	0.36 µM	0.41 µM	LD50 at 168 h [1]: 300 mg/kg
COc1ncc(-c2ccc3nc(NC(=O)NCCN4CCCCC4)sc3c2)cc1NS(=O)(=O)c1ccc(F)cc1	0.61 µM	0.33 µM	0.75 µM	0.45 µM	–
COc1ncc(-c2ccc3nc(NC(=O)NCCN4CCN(C)CC4)sc3c2)cc1NS(=O)(=O)c1ccc(F)cc1	0.54 µM	0.55 µM	0.44 µM	0.47 µM	LD50 at 168 h [1]: 300 mg/kg
COc1ncc(-c2ccc3nc(NC(=O)NCCN(C)C)sc3c2)cc1NS(=O)(=O)c1ccc(F)cc1	0.24 µM	0.47 µM	1.02 µM	0.5 µM	–
CCN(CC)CCNC(=O)Nc1nc2ccc(-c3cnc(OC)c(NS(=O)(=O)c4ccc(C)cc4)c3)cc2s1	0.18 µM	0.31 µM	0.36 µM	0.17 µM	–
COc1ccc(-c2ccc3nc(NC(=O)NCCN4CCOCC4)sc3c2)cn1	> 20 µM	5.16 µM	7.23 µM	> 20 µM	–
COc1ncc(-c2ccc3nc(NC(=O)NCCN4CCOCC4)sc3c2)cc1C#N	4.55 µM	4.71 µM	8.38 µM	2.3 µM	–
COc1ncc(-c2ccc3nc(NC(=O)NCCN4CCOCC4)sc3c2)cc1NS(=O)(=O)C1CC1	0.64 µM	1.92 µM	1.67 µM	1.8 µM	–
COc1ncc(-c2ccc3nc(NC(=O)NCCN4CCOCC4)sc3c2)cc1NS(=O)(=O)c1ccc(Cl)cc1	0.54 µM	0.53 µM	1.05 µM	0.65 µM	–
COc1ncc(-c2ccc3nc(NC(=O)NCCN4CCOCC4)sc3c2)cc1NS(=O)(=O)c1ccc(C)cc1	0.57 µM	0.38 µM	0.52 µM	0.21 µM	–
COc1ncc(-c2ccc3nc(NC(=O)NCCN4CCOCC4)sc3n2)cc1NS(=O)(=O)c1ccc(F)cc1	0.25 µM	0.49 µM	0.48 µM	0.26 µM	–
Cn1c(=O)n(-c2ccc(C(C)(C)C#N)cc2)c2c3cc(-c4cnc5ccccc5c4)ccc3ncc21 [DACTOLISIB]	–	0.76 µM	1.41 µM	0.48 µM	–
